Data reported in ChEMBL document CHEMBL1687802, “An RpoB mutation confers dual heteroresistance to daptomycin and vancomycin in Staphylococcus aureus” (2010).
Values after ≈ are worked out from the molar mass of the structure shown.

Tests used:
[1] = system: Staphylococcus aureus; test: Antimicrobial activity against methicillin-resistant Staphylococcus aureus N315deltaIP after 24 hrs by Etest method; format: functional
Summary of the method: (§1)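 Etest MICs (daptomycin, vancomycin, oxacillin, rifampin) on Mueller-Hinton agar, with the daptomycin medium supplemented with 50 mg/liter Ca2+. Plates were swabbed from a 0.5 McFarland suspension, strips were applied 10 min later, and plates were read after 24 h at 37°C. Strains were pKOR1 allelic-replacement mutants or revertants of N315ΔIP (mecI-inactivated, beta-lactamase plasmid cured) or 10*3d1, grown in BHI broth at 37°C.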

[2] = system: Staphylococcus aureus; test: Antimicrobial activity against methicillin-resistant Staphylococcus aureus N315deltaIP harboring hypothetical protein SA1826 14A mutant after 24 hrs by Etest method; format: functional; summary of the method: as §1
[3] = system: Staphylococcus aureus; test: Antimicrobial activity against methicillin-resistant Staphylococcus aureus 10*3d1 harboring hypothetical protein SA1826 14A mutant gene after 24 hrs by Etest method; format: functional; conditions: 10*3d1, 24 h; summary of the method: as §1
[4] = system: Staphylococcus aureus; test: Antimicrobial activity against methicillin-resistant Staphylococcus aureus 10*3d1 harboring rpoB 621E mutation after 24 hrs by Etest method; conditions: 10*3d1, 24 h
[5] = system: Staphylococcus aureus; test: Antimicrobial activity against methicillin-resistant Staphylococcus aureus 10*3d1 harboring hypothetical protein SA1826 14A(-) and rpoB 621E mutant gene after 24 hrs by Etest method; format: functional; conditions: 10*3d1, 24 h; summary of the method: as §1
[6] = system: Staphylococcus aureus; test: Antimicrobial activity against methicillin-resistant Staphylococcus aureus N315deltaIP harboring hypothetical protein SA1826 14E mutant gene after 24 hrs by Etest method; format: functional; summary of the method: as §1
[7] = system: Staphylococcus aureus; test: Antimicrobial activity against methicillin-resistant Staphylococcus aureus 10*3d1 harboring hypothetical protein SA1826 14A mutant and rpoB 621A mutant after 24 hrs by Etest method; format: functional; conditions: 10*3d1, 24 h; summary of the method: as §1
[8] = system: Staphylococcus aureus; test: Antimicrobial activity against methicillin-resistant Staphylococcus aureus N315deltaIP harboring rpoB 621A mutant after 24 hrs by Etest method
[9] = system: Staphylococcus aureus; test: Antimicrobial activity against methicillin-resistant Staphylococcus aureus N315deltaIP harboring rpoB A621E mutant gene after 24 hrs by Etest method; format: functional; summary of the method: as §1
[10] = system: Staphylococcus aureus; test: Antimicrobial activity against methicillin-resistant Staphylococcus aureus 10*3d1 harboring hypothetical protein SA1826 14E mutant gene after 24 hrs by Etest method; format: functional; conditions: 10*3d1, 24 h; summary of the method: as §1
[11] = system: Staphylococcus aureus; test: Antimicrobial activity against vancomycin-intermediate Staphylococcus aureus MU50 by Etest method; format: functional
[12] = system: Staphylococcus aureus; test: Antimicrobial activity against vancomycin-intermediate Staphylococcus aureus MI-P84 selected at 4 mg/L of compound by Etest method
[13] = system: Staphylococcus aureus; test: Antimicrobial activity against vancomycin-intermediate Staphylococcus aureus MI by Etest method; format: functional
[14] = system: Staphylococcus aureus; test: Antimicrobial activity against vancomycin-intermediate Staphylococcus aureus MU50-P35 selected at 4 mg/L of compound by Etest method
[15] = system: Staphylococcus aureus; test: Antimicrobial activity against vancomycin-intermediate Staphylococcus aureus MU50-PR selected at 4 mg/L of compound by Etest method
[16] = system: Staphylococcus aureus; test: Antimicrobial activity against vancomycin-intermediate Staphylococcus aureus MI-PR selected at 4 mg/L of compound by Etest method
[17] = system: Staphylococcus aureus; test: Antimicrobial activity against vancomycin-susceptible Staphylococcus aureus MU50-P35 by Etest method
[18] = system: Staphylococcus aureus; test: Antimicrobial activity against vancomycin-intermediate Staphylococcus aureus MI-PR selected at 4 mg/L of vancomycin by Etest method; format: functional
[19] = system: Staphylococcus aureus; test: Antimicrobial activity against vancomycin-susceptible Staphylococcus aureus MI-P84 by Etest method
[20] = system: Staphylococcus aureus; test: Antimicrobial activity against vancomycin-intermediate Staphylococcus aureus MU50-PR selected at 4 mg/L of vancomycin by Etest method; format: functional

| SMILES | MIC [1] [µg/mL] | MIC [2] [µg/mL] | MIC [3] [µg/mL] | MIC [4] [µg/mL] | MIC [5] [µg/mL] | MIC [6] [µg/mL] | MIC [7] [µg/mL] | MIC [8] [µg/mL] | MIC [9] [µg/mL] | MIC [10] [µg/mL] | MIC [11] [µg/mL] | MIC [12] [µg/mL] | MIC [13] [µg/mL] | MIC [14] [µg/mL] | MIC [15] [µg/mL] | MIC [16] [µg/mL] | MIC [17] [µg/mL] | MIC [18] [µg/mL] | MIC [19] [µg/mL] | MIC [20] [µg/mL] |
| --- | --- | --- | --- | --- | --- | --- | --- | --- | --- | --- | --- | --- | --- | --- | --- | --- | --- | --- | --- | --- |
| CO[C@H]1/C=C/O[C@@]2(C)Oc3c(C)c(O)c4c(O)c(c(/C=N/N5CCN(C)CC5)c(O)c4c3C2=O)NC(=O)/C(C)=C\C=C\[C@H](C)[C@H](O)[C@@H](C)[C@@H](O)[C@@H](C)[C@H](OC(C)=O)[C@@H]1C [RIFAMPIN] | 0.006 (≈ 0.00729 µM) | 0.006 (≈ 0.00729 µM) | 0.006 (≈ 0.00729 µM) | 0.006 (≈ 0.00729 µM) | 0.006 (≈ 0.00729 µM) | 0.006 (≈ 0.00729 µM) | 0.006 (≈ 0.00729 µM) | 0.006 (≈ 0.00729 µM) | 0.006 (≈ 0.00729 µM) | 0.006 (≈ 0.00729 µM) |  |  |  |  |  |  |  |  |  |  |
| CN[C@H](CC(C)C)C(=O)N[C@H]1C(=O)N[C@@H](CC(N)=O)C(=O)N[C@H]2C(=O)N[C@H]3C(=O)N[C@H](C(=O)N[C@H](C(=O)O)c4cc(O)cc(O)c4-c4cc3ccc4O)[C@H](O)c3ccc(c(Cl)c3)Oc3cc2cc(c3O[C@@H]2O[C@H](CO)[C@@H](O)[C@H](O)[C@H]2O[C@H]2C[C@](C)(N)[C@H](O)[C@H](C)O2)Oc2ccc(cc2Cl)[C@H]1O [VANCOMYCIN] | 0.5 (≈ 0.345 µM) | 0.5 (≈ 0.345 µM) | 3 (≈ 2.07 µM) | 3 (≈ 2.07 µM) | 3 (≈ 2.07 µM) | 0.5 (≈ 0.345 µM) | 0.75 (≈ 0.518 µM) | 0.25 (≈ 0.173 µM) | 3 (≈ 2.07 µM) | 3 (≈ 2.07 µM) | 6 (≈ 4.14 µM) | 1 (≈ 0.69 µM) | 7 (≈ 4.83 µM) | 2 (≈ 1.38 µM) | 6 (≈ 4.14 µM) | 6 (≈ 4.14 µM) |  |  |  |  |
| Cc1onc(-c2ccccc2)c1C(=O)N[C@@H]1C(=O)N2[C@@H]1SC(C)(C)[C@@H]2C(=O)O [OXACILLIN] | 48 (≈ 120 µM) | > 256 | > 256 | > 256 | > 256 | > 256 | > 256 | > 256 | > 256 | > 256 |  |  |  |  |  |  |  |  |  |  |
| CCCCCCCCCC(=O)N[C@@H](Cc1c[nH]c2ccccc12)C(=O)N[C@H](CC(N)=O)C(=O)N[C@@H](CC(=O)O)C(=O)N[C@@H]1C(=O)NCC(=O)N[C@@H](CCCN)C(=O)N[C@@H](CC(=O)O)C(=O)N[C@H](C)C(=O)N[C@@H](CC(=O)O)C(=O)NCC(=O)N[C@H](CO)C(=O)N[C@@H]([C@H](C)CC(=O)O)C(=O)N[C@@H](CC(=O)c2ccccc2N)C(=O)O[C@@H]1C | 0.38 (≈ 0.234 µM) | 0.25 (≈ 0.154 µM) | 1.5 (≈ 0.926 µM) | 2 (≈ 1.23 µM) | 1.5 (≈ 0.926 µM) | 0.25 (≈ 0.154 µM) | 0.25 (≈ 0.154 µM) | 0.25 (≈ 0.154 µM) | 1.5 (≈ 0.926 µM) | 1.5 (≈ 0.926 µM) | 2 (≈ 1.23 µM) |  | 2 (≈ 1.23 µM) |  |  |  | 0.5 (≈ 0.309 µM) | 2 (≈ 1.23 µM) | 0.5 (≈ 0.309 µM) | 2 (≈ 1.23 µM) |
